Measured values reported in ChEMBL document CHEMBL5661968, “Antitumor activity of ZSTK474, a new phosphatidylinositol 3-kinase inhibitor” (J Natl Cancer Inst, 2006).
Calls of active or inactive are those of the source. The calls are words filed in the database; no cut-off is given here.

Legend:
MKN-7 = assay: Growth inhibition of human MKN-7 cells measured after 48 hrs by sulforhodamine B assay; assay type: functional
Outline: (§1)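 JFCR39 panel lines were grown in RPMI 1640 with 5% FBS, penicillin and streptomycin at 37 °C in 5% CO2. After 48 h of drug exposure, total cellular protein was measured by sulforhodamine B staining. GI50 was calculated by a previously described method.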

LOX IMVI = assay: Growth inhibition of human LOX IMVI cells measured after 48 hrs by sulforhodamine B assay; assay type: functional; outline: as §1
NCI-H226 = assay: Growth inhibition of human NCI-H226 cells measured after 48 hrs by sulforhodamine B assay; assay type: functional; outline: as §1
[1] = Toxicity in nude mouse xenografted with human WiDr cells assessed as change in body weight at 400 mg/kg, po administered on day 0 to 13 except for day 3 and 10 measured after 28 days (reference value: 17 %); assay type: organism-based; conditions: in vivo, 672 h, time 28 day
OVCAR-8 = assay: Growth inhibition of human OVCAR-8 cells measured after 48 hrs by sulforhodamine B assay; assay type: functional; outline: as §1
[2] = Toxicity in nude mouse xenografted with human A549 cells assessed as change in body weight at 400 mg/kg, po administered on day 0 to 13 except for day 3 and 10 measured after 28 days (reference value: 17 %); assay type: organism-based; conditions: in vivo, 672 h, time 28 day
A549 [3] = assay: Growth inhibition of human A549 cells measured after 48 hrs by sulforhodamine B assay; assay type: functional; outline: as §1
[4] = target: Dual specificity mitogen-activated protein kinase kinase 1 (Homo sapiens) (UniProt Q02750); assay: Inhibition of MEK1 phosphorylation at Ser-217/221 residues in human A549 cells measured after 3 hrs by immunoblotting analysis; conditions: dose <= 2.0 µM
A549 [5] = assay: (§2) Inhibition of PI3K in human A549 cell lysate preincubated with compound for 5 mins followed by [gamma-32p]-ATP addition measured after 20 mins by immunoprecipitation based liquid scintillation spectroscopic analysis; assay type: subcellular; conditions: dose 0.01-1 µM, time 25.0 min
Outline: (§3)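 PI3K immunoprecipitated with anti-p85 polyclonal antibody and protein G–agarose from A549 lysate (2–4 mg/mL protein), washed, suspended in buffer C (100 mM NaCl, 20 mM Tris pH 7.5) with 200 μg/mL phosphatidylinositol; compound preincubated 5 min at 25 °C; reaction started with [γ-32P]ATP (20 μM final) and 20 mM MgCl2, run 20 min at 25 °C; PI3P separated by TLC, counted by scintillation; activity as % of no-compound cpm.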

[6] = as §2; assay type: subcellular; outline: as §3
SF-268 = assay: Growth inhibition of human SF-268 cells measured after 48 hrs by sulforhodamine B assay; assay type: functional; outline: as §1

Sequence of Dual specificity mitogen-activated protein kinase kinase 1 (Homo sapiens) (Q02750 whole entry): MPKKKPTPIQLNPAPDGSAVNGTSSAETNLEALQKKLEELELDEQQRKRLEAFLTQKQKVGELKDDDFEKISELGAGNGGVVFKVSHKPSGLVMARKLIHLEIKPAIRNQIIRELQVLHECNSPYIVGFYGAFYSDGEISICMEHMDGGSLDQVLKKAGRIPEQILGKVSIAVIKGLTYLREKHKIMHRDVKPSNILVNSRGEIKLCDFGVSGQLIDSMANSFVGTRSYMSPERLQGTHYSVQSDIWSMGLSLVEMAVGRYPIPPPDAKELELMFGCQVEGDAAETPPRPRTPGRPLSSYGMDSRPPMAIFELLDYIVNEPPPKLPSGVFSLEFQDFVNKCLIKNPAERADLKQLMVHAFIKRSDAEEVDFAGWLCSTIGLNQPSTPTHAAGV

What does the source list for `FC(F)c1nc2ccccc2n1-c1nc(N2CCOCC2)nc(N2CCOCC2)n1` [ZSTK-474]?
GI50 (MKN-7): 1320 nM; GI50 (LOX IMVI): 457 nM; GI50 (NCI-H226): 120 nM; Activity [1]: 3%; GI50 (OVCAR-8): 1050 nM; Activity [2]: 0%; GI50 (A549 [3]): 501 nM; inhibition [4]: inactive; Activity (A549 [5]): Dose-Dependent Effect; IC50 [6]: 37 nM; GI50 (SF-268): 646 nM
